Measured values collected from several papers.
Compare with care: the assays were run in different laboratories.

CC1(C)CCC(CN2CCN(c3ccc(C(=O)NS(=O)(=O)c4ccc(NCC5CCOCC5)c([N+](=O)[O-])c4)c(Oc4cnc5[nH]ccc5c4)c3)CC2)=C(c2ccc(Cl)cc2)C1 — IC50 (KMS-12-PE; cell growth or viability; ATP luminescence; 48 h): 13 nM
CC(O)CSc1nnc(-c2cc3ccccc3o2)n1-c1ccccc1 (stereo not shown) — inhibition zone (Escherichia coli; microbial growth; disc diffusion; 25 µg/disc): 10.3 mm
C=CC(=O)NC1CCN(c2ncc3ncnc(Nc4ccc(Oc5ccc6c(c5)ncn6C)c(C)c4)c3n2)CC1 — EC50 (IM95; cell growth or viability): 54.1 nM
CC(C)c1ccccc1[C@@H]1CCCN1C1CC2(CCN(c3ccc(C(=O)NS(=O)(=O)c4ccc(NC[C@H]5CC[C@](C)(O)CC5)c([N+](=O)[O-])c4)c(Oc4cnc5[nH]ccc5c4)c3)CC2)C1 — IC50 (MV4-11; cell growth or viability; ATP luminescence; 48 h): 1.2 nM
Cc1nc(Nc2ccc3c(c2)/C(=C/c2ccccc2C)C(=O)N3C)c2ccccc2n1 — IC50 (BEAS-2B; cell growth or viability; MTT): 15400 nM
CC(O)CSc1nnc(-c2ccccc2)n1-c1ccccc1 (stereo not shown) — inhibition zone (Staphylococcus aureus; microbial growth; disc diffusion; 25 µg/disc): 10 mm
Cc1c(C(=O)O)ccc2c3n(nc12)[C@@H]1[C@H](C3)N(CC2CC2)[C@@]2(C(=O)Nc3cc(Cl)ccc32)[C@H]1c1cccc(Cl)c1F — GI50 (human Fibroblast; cell growth or viability; ATP luminescence; 72 h): 5 nM
CN(C)[C@@H]1C(O)=C(C(N)=O)C(=O)[C@@]2(O)C(O)=C3C(=O)c4c(O)cccc4[C@@](C)(O)[C@H]3C[C@@H]12 — inhibition zone (Escherichia coli; microbial growth; disc diffusion; 100 µg/mL; 24 h): 0 mm
COc1cc(C=Nc2ccc(C)cc2Cl)ccc1O — inhibition zone (Escherichia coli; microbial growth; disc diffusion; 2000 µg/mL; 24 h): 14.8 mm
COc1cc2ncnc(N(C)c3ccc4c(c3)/C(=C/c3cccc(Cl)c3)C(=O)N4C)c2cc1OC — IC50 (BEAS-2B; cell growth or viability; MTT): 10100 nM
